Compound activity (PubChem BioAssay)
GRIN3A LBD mod = binders of NR3A ligand-binding domain, primary screen, biophysical, differential scanning fluorimetry, uHTS; Glutamate receptor ionotropic, NMDA 3A (GRIN3A) ligand-binding domain; 340,000 tested, 2.5% active; NR3A LBD differential scanning fluorimetry, Tm shift; 0% = protein alone, 100% = glycine-bound protein; Tm shift relative to glycine control, % at 25 µM; AID 1259313, 2017;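 active = melting temperature shift of at least 10% of the positive control shift, at one fixed dose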
PREPL inh = PREPL enzyme inhibitors, primary screen, biochemical, fluorescence polarization; Prolyl endopeptidase-like (Homo sapiens), Q4J6C6; recombinant PREPL, fluorescence polarization activity-based probe; inhibition, % at 5.96 µM; 320,000 tested, 0.68% active; in the data active = inhibition above about 43%;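 note: 0% = enzyme with DMSO and 100% = wells lacking enzyme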
Target sequence (Q4J6C6 whole entry, looked up): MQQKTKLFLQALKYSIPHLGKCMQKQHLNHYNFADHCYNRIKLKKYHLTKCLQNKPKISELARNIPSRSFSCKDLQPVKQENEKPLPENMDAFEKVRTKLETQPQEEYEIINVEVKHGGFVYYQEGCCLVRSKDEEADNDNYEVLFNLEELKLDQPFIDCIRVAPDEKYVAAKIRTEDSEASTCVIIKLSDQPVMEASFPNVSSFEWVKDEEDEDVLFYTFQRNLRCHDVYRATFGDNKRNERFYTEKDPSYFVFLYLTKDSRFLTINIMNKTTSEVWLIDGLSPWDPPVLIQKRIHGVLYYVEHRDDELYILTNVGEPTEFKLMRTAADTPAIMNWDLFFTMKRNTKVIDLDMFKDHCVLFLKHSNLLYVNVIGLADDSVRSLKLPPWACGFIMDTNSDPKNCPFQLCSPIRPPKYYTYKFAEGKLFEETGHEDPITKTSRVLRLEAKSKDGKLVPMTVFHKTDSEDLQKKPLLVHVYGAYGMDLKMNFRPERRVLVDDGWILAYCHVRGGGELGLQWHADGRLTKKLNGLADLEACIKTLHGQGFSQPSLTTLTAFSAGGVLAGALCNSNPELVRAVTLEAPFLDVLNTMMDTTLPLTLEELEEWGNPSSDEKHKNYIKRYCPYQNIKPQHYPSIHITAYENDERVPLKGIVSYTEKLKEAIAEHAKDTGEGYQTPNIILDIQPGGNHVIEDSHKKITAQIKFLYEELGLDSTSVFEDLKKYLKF
CHOP inh = inhibitors of CHOP promoter induction, primary screen, cell-based, unfolded protein response, luciferase reporter; CHO-K1 CHOP-promoter luciferase, tunicamycin-induced, 15-18 h; inhibition, % at 10 µM; 220,000 tested, 3.8% active; AID 2732, 2010;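 active = compounds that reduced the stress-induced luciferase reporter signal by more than about 70% of percent inhibition, limit read from the data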;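 note: 0% = tunicamycin plus vehicle and 100% = wells without tunicamycin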
T cruzi inh = inhibitors of intracellular T. cruzi growth, primary screen, luminescence, NIH3T3 host cells. inhibition, % (no concentration beside the values). AID 1885, 2009. T. cruzi beta-gal in NIH3T3, 90 h. 300,000 tested, 1.4% active;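 active = mean inhibition across valid replicates above about 55%, limit read from the data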;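 note: signal also drops with host cell toxicity which is not excluded here; 0% = plate median of DMSO wells and 100% = zero luminescence signal; higher percent means less beta-gal luminescence so fewer parasites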
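System – NIH/3T3 host cells with β-galactosidase reporter T. cruzi · Doses – single 50 nL compound addition per well in DMSO · Reagent – 5000 T. cruzi trypomastigotes/well · Medium – Low-serum DMEM with 2% FBS · Timing – ≥90 h infection period, 3 h prior cell attachment · Evaluation – parasite load inhibition, % · Technique – GalScreen luminescence, 60 min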
CSC inhib = cancer stem cell viability inhibitors, primary screen, luminescence; 300,000 tested, 1.1% active; inhibition, % at 7.5 µM; cancer stem cell-like cells viability; in the data active = inhibition above about 75%; tested in HMLE shEcad cells
Beta apoptosis = inhibitors of cytokine-induced beta cell apoptosis, primary screen, luminescence | INS-1E cytokine-induced death, ATP luminescence, 48 h; percent of positive-control rescue, neutral wells zero | 300,000 tested, 0.8% active | protection from apoptosis, % (test concentration not listed);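 active = Every replicate reaches about 75%, or at least half do and their mean reaches it too, limit read from the data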;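 note: 0% = cytokine-treated negative control wells and 100% = positive control rescue; higher means more ATP so stronger rescue from cytokine killing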
Starred values were filed as active, the others as inactive; . = not tested or not shown. The list is not random: actives were taken first. Their share in the collection is about 6.7%.

SMILES	GRIN3A LBD mod	PREPL inh	CHOP inh	T cruzi inh	CSC inhib	Beta apoptosis
CCOC(=O)c1nnn(-c2ccc([N+](=O)[O-])cc2[N+](=O)[O-])c1C	2	12	-14	96*	14	37
CCCCSc1nnc(CSc2nc3nc(C)cc(C)n3n2)o1	12*	14	2	28	-7	-3
Cc1cc(OC(C)C(=O)N/N=C/CC(C)c2ccccc2)ccc1Cl (stereo unspecified)	3	-2	55	1	2	-2
Cc1cccc(-c2cc(=O)c(C(=O)O)cn2-c2ccc(F)cc2F)c1	13*	-3	25	-17	1	8
COc1ccc(C2/C=C\CN(C(=O)C3CC3)[C@H](Cc3ccccc3)C(=O)N2Cc2ccc(F)cc2)cc1 (stereo partly specified)	-1	37	20	13	0	86*
COc1cc(COCC(O)CN2CCN(CCN3C(=O)c4cccc5cccc(c45)C3=O)CC2)cc(OC)c1OC (stereo unspecified)	-1	-1	31	-52	-21	19
CC(NCC(=O)NC(=O)NC1CCCC1)c1ccc(Cl)cc1Cl (stereo unspecified)	4	-2	.	9	-2	.
Cc1ccc(OCC(=O)Sc2ccc(C)cc2)cc1	15*	13	53	-6	7	-11
Cc1ccc(C)c(NC(=O)C2=CCN(S(=O)(=O)c3ccc(F)cc3)CC2)c1	1	-5	-6	-2	-4	-4
CC(=O)Oc1ccc(C23c4ccccc4C2(OC(C)=O)c2cc(OC(C)=O)ccc23)cc1 (stereo unspecified)	-10	.	.	.	.	.
CCOc1ccc(N/C=C/C(=O)c2ccc3ccccc3c2)c([N+](=O)[O-])c1	37*	6	16	19	-22	8
Cc1ccc(-c2cc(C(=O)OCn3nnc4ccccc4c3=O)c3ccccc3n2)cc1	0	20	-23	-6	1	-6
COC(=O)c1ccccc1NC(=O)c1cc(OC)cc(OC)c1	1	-1	82*	28	-4	.
O=C(NCCc1ccccc1F)C1CCCN1S(=O)(=O)c1ccc2ccccc2c1 (stereo unspecified)	5	-3	-13	75*	-2	-5
O=C(NCCCN1CCOCC1)c1ccc(Sc2ccc(Br)cc2)c([N+](=O)[O-])c1	1	15	46	54	76*	8
CC1(C)CC(=O)C=C(C(=O)N2CCCC(C(=O)c3cccc(C(F)(F)F)c3)C2)O1 (stereo unspecified)	2	25	.	-3	18	0
COc1ccc(-c2csc3nc(C)n(-n4cccc4)c(=O)c23)cc1	-1	8	.	6	-2	1
O=C(Nc1cccnc1)c1ccc(COc2ccccc2Br)cc1	36*	-25	.	-2	90*	2
COc1ccc(Cl)cc1N(C(C)=O)c1nc(C)cc(C)c1C#N	0	3	.	-7	-15	3
O=C(Nc1ccc(N=Nc2ccccc2)cc1)c1cccc(Cl)c1	26*	20	43	-23	13	2
COC(=O)c1sc2nc(N3CCCCC3)c3c(c2c1N)CCCC3	-7	4	59	16	85*	6
CC(C)NC(=O)c1sc2nc(-c3cccs3)cc(-c3cccs3)c2c1N	-5	-34	19	7	19	9
Cc1[nH]n(-c2ccccc2)c(=O)c1N=Nc1ccccc1	1	2	95*	-2	14	-6
COc1ccc(-c2cn[nH]c2-c2ccc(O)cc2O)cc1	2	-10	.	0	-6	-23
Cc1ccc(-c2cc3cccc[n+]3cc2-c2ccc(C)cc2)cc1	-1	-5	43	60*	4	110*
CCCCNC(=S)NNc1c(Cl)cc(Cl)cc1Cl	-2	-2	82*	15	-8	-9
COc1ccc(-c2cc(-c3nnc(-c4ccncc4)o3)c3ccccc3n2)cc1	-6	3	9	24	12	6
O=C(COc1cccc(NC(=O)c2cccc([N+](=O)[O-])c2)c1)c1ccc(F)cc1	1	3	21	-11	34	5
CCOC(=O)c1ccc(NC(=O)/C=C/c2cccs2)cc1	23*	-3	-12	4	13	5
